Data: ChEMBL document CHEMBL4219238, “Design, synthesis, molecular modelling and in vitro cytotoxicity analysis of novel carbamate derivatives as inhibitors of Monoacylglycerol lipase” (Bioorg Med Chem, 2018)
Activity calls are given as the source filed them. No cut-off for these calls is given here.

Key:
Monoglyceride lipase = target: T1, Monoglyceride lipase (Mus musculus, UniProt O35678); test: Inhibition of MAGL in mouse B16-F10 cells using 7-HRA as substrate preincubated for 60 mins followed by substrate addition measured every 2.5 mins for 2 hrs by fluorescence assay; type: cell-based; details: read-out: IC50
T1 sequence (O35678 whole entry): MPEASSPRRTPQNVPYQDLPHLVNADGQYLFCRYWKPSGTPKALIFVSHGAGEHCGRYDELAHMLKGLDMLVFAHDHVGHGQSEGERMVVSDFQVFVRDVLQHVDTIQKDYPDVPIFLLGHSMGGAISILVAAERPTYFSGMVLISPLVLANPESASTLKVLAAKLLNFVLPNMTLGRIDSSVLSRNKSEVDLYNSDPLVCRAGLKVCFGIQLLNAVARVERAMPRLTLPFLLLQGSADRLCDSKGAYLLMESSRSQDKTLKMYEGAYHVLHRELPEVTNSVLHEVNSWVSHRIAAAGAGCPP

[1] = target: T2, Monoglyceride lipase (Mus musculus) (UniProt O35678); test: Inhibition of MAGL in mouse B16-F10 intact cells at 10 uM using 7-HRA as substrate preincubated for 6 hrs followed by substrate addition by fluorescence assay; type: cell-based
T2 sequence (whole entry): T1 sequence (O35678 whole entry)
Procedure, shortened: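 Intact B16-F10 cells cultured 6 h with compound or DMSO, homogenised 30 min at 4 °C in lysis buffer and spun 1,500 × g 5 min. 1 μg lysate assayed with 10 μM 7-HRA (ex 571/em 588 nm); 5-min values reported; mean ± SEM, n = 3.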

B16-F10 [2] = test: Antiproliferative activity against mouse B16F10 cells at 10 uM after 48 hrs by Cyto Tracker red dye based flow cytometry; type: functional, cell-based
Procedure, shortened: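 B16-F10 cells (Iscove's medium, 10% heat-inactivated FBS, 37 °C, 5% CO2) exposed to compound or DMSO for 48 h, stained with CytoTrack Red 628/643 and analysed by flow cytometry. Proliferation index (average number of cells that an initial cell became) expressed as fold change over DMSO control; n = 3; one-way ANOVA with Tukey post-test.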

B16-F10 [3] = test: Induction of apoptosis in mouse B16F10 cells assessed as live cells at 10 uM after 48 hrs by Annexin V-FITC/propidium iodide staining based flow cytometry (reference value: 88.04%); type: functional
B16-F10 [4] = test: Induction of apoptosis in mouse B16F10 cells assessed as early apoptotic cells at 10 uM after 48 hrs by Annexin V-FITC/propidium iodide staining based flow cytometry (reference value: 1.75%); type: functional
B16-F10 [5] = test: Induction of apoptosis in mouse B16F10 cells assessed as necrotic cells at 10 uM after 48 hrs by Annexin V-FITC/propidium iodide staining based flow cytometry (reference value: 2.62%); type: functional
B16-F10 [6] = test: Induction of apoptosis in mouse B16F10 cells assessed as live cells at 35 nM after 48 hrs by Annexin V-FITC/propidium iodide staining based flow cytometry (reference value: 79.55%); type: functional
B16-F10 [7] = test: Induction of apoptosis in mouse B16F10 cells assessed as early apoptotic cells at 35 nM after 48 hrs by Annexin V-FITC/propidium iodide staining based flow cytometry (reference value: 1.43%); type: functional
B16-F10 [8] = test: Induction of apoptosis in mouse B16F10 cells assessed as necrotic cells at 35 nM after 48 hrs by Annexin V-FITC/propidium iodide staining based flow cytometry (reference value: 5.48%); type: functional
B16-F10 [9] = test: Induction of apoptosis in mouse B16F10 cells assessed as early apoptotic cells at 75 nM after 48 hrs by Annexin V-FITC/propidium iodide staining based flow cytometry (reference value: 1.43%); type: functional
B16-F10 [10] = test: Induction of apoptosis in mouse B16F10 cells assessed as late apoptotic cells at 75 nM after 48 hrs by Annexin V-FITC/propidium iodide staining based flow cytometry (reference value: 13.54%); type: functional
B16-F10 [11] = test: Effect on ABHD6 mRNA expression in mouse B16F10 cells by RT-PCR method; type: functional
B16-F10 [12] = test: Effect on ABHD12 mRNA expression in mouse B16F10 cells by RT-PCR method; type: functional
HEK-293T [13] = test: Induction of apoptosis in HEK293T cells assessed as early apoptotic cells at 10 uM after 48 hrs by Annexin V-FITC/propidium iodide staining based flow cytometry (reference value: 7.41%); type: cell-based; details: human
Procedure, shortened: (§1)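 HEK293T (DMEM with 10% FBS) or MCF7 (DMEM/Ham's F-12 1:1, 10% FBS) cells treated 48 h with 10 μM compound or DMSO. Staining with Alexa Fluor 488 annexin V plus 5 μg/ml PI in HEPES/NaCl/CaCl2 binding buffer; 10,000 cells per sample read by flow cytometry; n = 3, mean ± S.E.M.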

HEK-293T [14] = test: Induction of apoptosis in HEK293T cells assessed as late apoptotic cells at 10 uM after 48 hrs by Annexin V-FITC/propidium iodide staining based flow cytometry (reference value: 2.07%); type: cell-based; details: human; procedure, shortened: as §1
HEK-293T [15] = test: Induction of apoptosis in HEK293T cells assessed as necrotic cells at 10 uM after 48 hrs by Annexin V-FITC/propidium iodide staining based flow cytometry (reference value: 8.09%); type: cell-based; details: human; procedure, shortened: as §1
MCF7 [16] = test: Induction of apoptosis in human MCF7 cells assessed as live cells at 10 uM after 48 hrs by Annexin V-FITC/propidium iodide staining based flow cytometry (reference value: 82.58%); type: functional; procedure, shortened: as §1
MCF7 [17] = test: Induction of apoptosis in human MCF7 cells at 10 uM after 48 hrs in presence of MAGL inhibitor JZL184 by Annexin V-FITC/propidium iodide staining based flow cytometry; type: functional, cell-based
MCF7 [18] = test: Induction of apoptosis in human MCF7 cells at 10 uM after 48 hrs by Annexin V-FITC/propidium iodide staining based flow cytometry; type: functional, cell-based; procedure, shortened: as §1

For O=C(Nc1cccc(-c2ccc(C(F)(F)F)cc2)c1)OCc1ccco1, the IC50 (Monoglyceride lipase) was 13.2 µM, the inhibition [1] was “Active” and the Activity (B16-F10 [2]) was “Active”. It also gave an Activity (B16-F10 [3]) of 17.8%, an Activity (B16-F10 [4]) of 3.87% and an Activity (B16-F10 [5]) of 14.25%. It also gave an Activity (B16-F10 [6]) of 66.12%, an Activity (B16-F10 [7]) of 1.9% and an Activity (B16-F10 [8]) of 2.62%. For the same molecule, the Activity (B16-F10 [9]) was 2.44%, the Activity (B16-F10 [10]) was 30.39% and the deltaCT (B16-F10 [11]) was 10.73. For the same molecule, the deltaCT (B16-F10 [12]) was 16.84, the Activity (HEK-293T [13]) was 8.13% and the Activity (HEK-293T [14]) was 2.1%. The Activity (HEK-293T [15]) was 8.4%, the Activity (MCF7 [16]) was 60.27% and the Activity (MCF7 [17]) was “Active”. For the same molecule, the Activity (MCF7 [18]) was “Active”.
